# Shown are actives, neighbours in structure and some others; about 3.7% of the full set was active somewhere.
# KCNK3 block: human KCNK3 channel inhibition, primary screen; O14649; CHO-KCNK3 thallium flux, FluxOR fluorescence; active compounds read low; B-score at 10 µM; 340,000 compounds, 0.84% hits; AID 602410;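 active means B-score under library mean minus 4 SD, starting fluorescence ratio at most library mean plus 5 SD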;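 further: more negative B-score means stronger inhibition of thallium flux through KCNK3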
# KCNK9 inh: blocks the human KCNK9 two-pore domain potassium channel | Q9NPC2 | HEK293 KCNK9, FluxOR thallium flux fluorescence; active compounds read low | B-score at 10 µM | 310,000 compounds, 1.2% hits | AID 488922;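 active means ratio B-score over 3 SD below the library mean, with starting fluorescence within 5 SD of its mean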;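 further: negative B-score means less thallium flux so channel inhibition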
# KCNQ1 inh: blocks the human KCNQ1 potassium channel. P51787. CHO-K1 KCNQ1, FluxOR thallium flux fluorescence; active compounds read high. B-score at 10 µM. 310,000 compounds, 1.3% hits. AID 2642;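 active means compounds whose thallium flux B-score, printed positive for inhibition, exceeds three library SD while starting fluorescence stays within three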;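 further: channel opened by potassium depolarization with thallium stimulus after 20 min compound exposure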
# hERG protect: hERG (human) protection from proarrhythmic block | CHO-hERG, FluxOR thallium flux, dofetilide IC70 present | activation (rescue from dofetilide block), less the hit threshold, % at 10 µM | Q12809 | 310,000 compounds, 0.51% hits | AID 1511;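 active means activation above the mean of controls blocked by dofetilide plus 5 SD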;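 further: thallium influx through hERG after potassium depolarization seen as dye fluorescence rise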
# Target sequence (Q12809 whole entry, looked up): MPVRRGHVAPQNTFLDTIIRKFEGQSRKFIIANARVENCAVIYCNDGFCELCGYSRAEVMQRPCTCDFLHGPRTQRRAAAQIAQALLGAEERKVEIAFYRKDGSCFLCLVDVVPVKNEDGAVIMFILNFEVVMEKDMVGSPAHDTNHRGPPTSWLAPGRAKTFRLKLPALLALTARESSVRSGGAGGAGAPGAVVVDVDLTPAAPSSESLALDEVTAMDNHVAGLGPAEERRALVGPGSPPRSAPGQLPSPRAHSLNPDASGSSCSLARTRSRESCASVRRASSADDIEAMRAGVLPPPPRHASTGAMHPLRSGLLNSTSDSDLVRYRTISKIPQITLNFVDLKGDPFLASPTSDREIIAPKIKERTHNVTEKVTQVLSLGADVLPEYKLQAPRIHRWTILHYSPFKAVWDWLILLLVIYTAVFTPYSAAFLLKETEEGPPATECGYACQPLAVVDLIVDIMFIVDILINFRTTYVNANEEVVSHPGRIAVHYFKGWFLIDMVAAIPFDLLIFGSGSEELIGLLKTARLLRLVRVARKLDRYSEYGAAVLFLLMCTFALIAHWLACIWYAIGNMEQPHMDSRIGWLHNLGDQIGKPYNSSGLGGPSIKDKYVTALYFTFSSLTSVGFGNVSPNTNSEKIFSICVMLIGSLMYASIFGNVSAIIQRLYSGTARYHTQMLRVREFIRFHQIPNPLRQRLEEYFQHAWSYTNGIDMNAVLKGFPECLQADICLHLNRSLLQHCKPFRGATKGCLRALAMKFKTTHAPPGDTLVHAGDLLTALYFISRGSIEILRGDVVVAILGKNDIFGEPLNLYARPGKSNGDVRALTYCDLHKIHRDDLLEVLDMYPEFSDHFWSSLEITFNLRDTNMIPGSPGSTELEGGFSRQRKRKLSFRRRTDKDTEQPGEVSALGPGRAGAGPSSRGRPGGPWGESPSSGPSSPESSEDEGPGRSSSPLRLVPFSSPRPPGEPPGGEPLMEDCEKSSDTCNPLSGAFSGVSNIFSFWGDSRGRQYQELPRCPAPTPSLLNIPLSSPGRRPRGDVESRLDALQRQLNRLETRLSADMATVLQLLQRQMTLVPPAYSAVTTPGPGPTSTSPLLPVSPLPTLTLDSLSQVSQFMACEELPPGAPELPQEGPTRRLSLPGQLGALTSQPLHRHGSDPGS
# Kir21 inh: inhibitors of mouse Kir2.1 inward-rectifier potassium channel | P35561 | HEK293-Kir2.1, FluxOR thallium flux fluorescence; active compounds read low | B-score at 10 µM | 310,000 compounds, 0.85% hits | AID 1672;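 active means fluorescence ratio B-score at or below minus 3 SD of library scores, with starting-brightness B-score within 2 SD, cut at about -4.2 in these data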;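 further: channel flux triggered by added potassium and thallium sulfate stimulus; B-score of peak minus minimum fluorescence over baseline after thallium stimulus; more negative B-score means stronger Kir2.1 block with less thallium influx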
# KCNQ1 act: potentiators or activators of human KCNQ1 potassium channel | P51787 | CHO-K1 KCNQ1, thallium flux FluxOR fluorescence; active compounds read high | B-score at 10 µM | 310,000 compounds, 0.35% hits | AID 2648;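 active means fluorescence ratio B-score, a plate-corrected score, at least three library SD, with initial intensity B-score within 5 SD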
#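 Assay system: stable KCNQ1 CHO-K1 line; medium: assay buffer, equal DMSO in all wells; timing: 90 min dye loading and 20 min compound exposure, both at room temperature; technique: kinetic FluxOR thallium fluorescence, 10-s 1-Hz baseline, 110-s post-stimulus read; read-out basis: B score of baseline-normalized fluorescence ratio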
# KCNK9 inh conf: human KCNK9 inhibitor confirmation; HEK293 KCNK9 cells, FluxOR thallium flux fluorescence; shares compounds with KCNK9 inh; inhibition, % at 10 µM; AID 492992; 4,900 compounds, 43% hits;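 active means thallium signal inhibited by more than 5 SD of the compound-free buffer control wells, on both duplicate plates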;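 further: 0% = assay buffer control wells without compound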
# Kir2-1 spec: selectivity of KCNK9 modulators against mouse Kir2.1; shares compounds with KCNK9 inh; Kir2.1 cells, FluxOR thallium flux fluorescence; inhibition, % at 10 µM; 4,900 compounds, 4% hits; AID 492993;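 active means thallium signal drop more than 5 SD beyond the mean of the no-compound control wells, seen in both duplicate plates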;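 further: signal is fluorescence rise after thallium addition divided by baseline fluorescence; plate controls were assay buffer only for no effect and full block by chlorpromazine control for full effect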
# HEK293 Tl ctr: second counter-screen for KCNK9 modulators: effect in non-induced cells. 4,900 compounds, 40% hits. non-induced KCNK9-HEK293, FluxOR thallium flux. inhibition, % at 10 µM. shares compounds with KCNK9 inh;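 active means thallium signal drop beyond 5 SD of the untreated control mean, on both duplicate plates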;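 further: plate controls were buffer only IC0 wells for no effect and SID17386958 at its maximal inhibitory level for full effect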
# KCNK3 confirm: human KCNK3 channel inhibition, confirmation assay; ratio percent of control, % at 10 µM; AID 651638; 2,400 compounds, 99% hits; shares compounds with KCNK3 block; CHO-KCNK3 thallium flux, FluxOR fluorescence; 0% buffer, 100% carvedilol maximal block;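 active means ratio percent of control, averaged over triplicates, above buffer control mean plus 5 SD, cut at about 64% in these data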;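 further: ratio is the fluorescence rise from min to max over baseline after thallium stimulus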
# KCNK3 uninduced: KCNK3 inhibitor counter-screen hit in non-induced cells; non-induced KCNK3 parental cells, FluxOR thallium flux; active compounds read low; thallium flux ratio (lower = more inhibition) at 10 µM; shares compounds with KCNK3 block; 2,400 compounds, 40% hits;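 active means thallium flux ratio, averaged over three wells, more than 5 SD below the buffer control mean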;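 further: host cells are CHO cells without KCNK3 induction; ratio is peak minus trough fluorescence over baseline then normalized to buffer controls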
# Numbers without * were called inactive; i = inactive; . = no result given.
SMILES,KCNK3 block,KCNK9 inh,KCNQ1 inh,hERG protect,Kir21 inh,KCNQ1 act,KCNK9 inh conf,Kir2-1 spec,HEK293 Tl ctr,KCNK3 confirm,KCNK3 uninduced
Cc1ccc(C(=O)NCC(=O)NC23CC4CC(CC(C4)C2)C3)cc1,i,i,i,-7,-0.08,i,.,.,.,.,.
Cc1ccc(NC(=O)/C(=C/c2cccc([N+](=O)[O-])c2)NC(=O)C2CCCCC2)c(C)c1,i,i,i,-9,2.7,i,.,.,.,.,.
COc1ccccc1CNS(=O)(=O)c1cc(-c2cc(C)no2)ccc1C(C)C,-9.5*,-11*,6*,-16,-0.43,i,60%*,i,38%*,119*,0.14*
CC(C)(C)n1nnnc1C(c1cccs1)N(Cc1ccccc1)Cc1ccco1 (stereo not drawn),-12*,-19*,9*,-18,-0.81,i,66%*,i,46%*,113*,0.15*
Cc1ccc(C2CC2c2n[nH]c(=S)n2-c2ccc(C)cc2)cc1 (stereo not drawn),i,i,i,-8,-0.86,i,i,i,i,.,.
Cc1cccc(N2CCN(Cc3nc(CC4CC4)no3)CC2)n1,i,i,i,-10,1.6,i,.,.,.,.,.
COc1ccc(-c2cccc(NC(=O)c3cccs3)c2)nn1,-10*,-9.1*,i,-16,0.54,i,35%*,i,i,96*,i
COc1ccccc1CNC(=O)CS(=O)(=O)c1ccccc1,i,i,i,-8,0.3,i,.,.,.,.,.
c1ccc(CNc2ccccn2)cc1,i,i,i,-2,-0.25,i,.,.,.,.,.
COc1ccccc1Cn1c(-c2ccccc2OC)nc2ccccc21,-9.1*,-11*,i,-14,0.98,i,26%*,i,48%*,109*,i
O=C(Nc1cccc(NC(=O)c2ccco2)c1)c1cccc(Br)c1,-13*,-10*,i,-9,0.77,i,59%*,i,i,100*,i
CN(CCCC1CCCC1)C(=O)c1cc(COc2ccc(F)c(F)c2)on1,-9.2*,-8.8*,i,-8,1.4,i,i,i,38%*,122*,i
CCN(CC(=O)Nc1ccc(N2CCOCC2)cc1)C(=O)COc1ccccc1OC,i,i,i,-9,1.6,i,.,.,.,.,.
O=C(Nc1ccc(Cl)cn1)c1ccccc1SCc1ccccc1,-11*,-15*,i,-6,0.11,i,78%*,i,47%*,128*,0.15*
COc1cc(/C=C(/C#N)C(=O)NCc2ccccc2)cc(OC)c1OC,i,i,i,-8,0.12,i,.,.,.,.,.
CC(C)CCN(C(=S)Nc1cccc(C(F)(F)F)c1)C(C)c1ccccn1 (stereo not drawn),-14*,-9.3*,i,-16,-2.1,i,64%*,i,42%*,130*,0.13*
CC(C)c1ccccc1NC(=O)COC(=O)c1c2c(nc3ccccc13)CCN(Cc1ccccc1)C2,-9.7*,-12*,i,-34,-1.4,i,66%*,i,i,132*,0.14*
O=C(CSc1nc2[nH]ncc2c(=O)n1-c1ccc(Cl)c(Cl)c1)NCc1ccccc1Cl,-12*,-8.2*,i,-19,0.02,i,48%*,i,34%*,128*,0.14*
O=C(/C(N=Nc1cccc(C(F)(F)F)c1)=C(/O)c1cccs1)C(F)(F)F,i,-8.8*,10*,-15,-1.7,i,i,i,i,67*,i
COc1ccc(CC(=O)Nc2nc3ccccc3[nH]2)cc1,i,i,i,-6,2.1,i,.,.,.,.,.
COCCNC(=O)C(c1cccc(OC)c1)N(Cc1cccs1)C(=O)Cn1nnc2ccccc21 (stereo not drawn),i,i,i,-8,-0.29,i,.,.,.,.,.
O=C(Nc1ccc(O)c(-c2nc3ccccc3o2)c1)C1(c2ccccc2)CCCC1,-9.6*,-12*,i,-14,-1,i,40%*,i,i,100*,i
COC(=O)c1ccc(C)cc1,i,.,.,.,.,.,.,.,.,.,.
COc1ccc(-c2noc(CN(C)CCC3CCCCO3)n2)cc1 (stereo not drawn),i,i,i,-5,-1.2,i,i,i,i,.,.
O=C(N/N=C/c1cccnc1)c1ccccc1OCc1ccc(Br)cc1,-11*,-11*,i,-14,-1.9,i,30%*,i,i,115*,0.16*
SMILES,KCNK3 block,KCNK9 inh,KCNQ1 inh,hERG protect,Kir21 inh,KCNQ1 act,KCNK9 inh conf,Kir2-1 spec,HEK293 Tl ctr,KCNK3 confirm,KCNK3 uninduced
Cn1c(SCC(=O)N/N=C/c2cccs2)nc2ccccc21,i,i,i,-16,-1.7,i,.,.,.,.,.
O=C(CC(c1ccc(F)cc1)c1ccco1)Nc1nccs1 (stereo not drawn),-11*,-8.1*,i,-7,0.22,i,32%*,i,34%*,110*,0.16*
COc1ccccc1C(=O)NC(=O)CSc1nnc(SC)s1,i,i,i,-16,-0.54,i,.,.,.,.,.
CC1=NN(C(=O)CSCc2ccccc2)C(O)(c2ccc(Cl)cc2)C1 (stereo not drawn),-13*,-13*,i,-5,-2.1,i,62%*,i,34%*,98*,i
Oc1ccccc1-c1nc(N2CCCC2)c2ccccc2n1,i,i,i,-4,1.8,i,.,.,.,.,.
Cc1cc(C)n(-c2nc3ccccc3nc2Nc2ccc3[nH]c(=O)[nH]c3c2)n1,i,i,i,0,1.1,i,.,.,.,.,.
Cc1ccc2c(c1)C1C[N+](C)(CC(=O)Nc3ccccc3Cl)CCC1N2C(=O)c1ccccc1Cl (stereo not drawn),i,.,.,.,.,.,.,.,.,.,.
OCCn1cnc2c(SCc3ccccc3)ncnc21,i,.,.,.,.,.,.,.,.,.,.
O=S(=O)(c1ccccc1)N1N=C(c2ccc(Br)cc2)CC1c1ccco1 (stereo not drawn),-10*,-11*,i,-8,1.5,i,38%*,i,39%*,103*,i
COc1ccc2c(c1)CC[C@@H]1[C@@H]2CC[C@]2(C)[C@@H](C(=O)O)C[C@@H]12,i,i,i,-4,-1,i,.,.,.,.,.

# Screening data (PubChem)
